Assay outcomes from PubChem BioAssay.
In the library only some 1.6% were active in any assay of this set; here they are far more common.
HMGR II inh = inhibitors of class II HMG-CoA reductase from Enterococcus faecalis; purified E. faecalis HMGR, NADPH absorbance 340 nm kinetic; inhibition, % at 10 µM; 190,000 compounds, 0.41% hits; AID 1066;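 active means inhibition above a set limit, the median over all tested compounds plus 3 SD, cut at about 9.5% in these data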;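 further: enzyme runs in reverse so mevalonate oxidation gives rising NADPH absorbance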
ABCB1 block = human ABCB1 inhibition, ABCG2 as counter-screen; P08183; CCRF-Adr cells, JC-1 efflux, flow cytometry; inhibition, % at 6.6 µM; 190,000 compounds, 0.067% hits; AID 1326; in the data active means inhibition above about 40%;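 further: higher value means more JC-1 retained so stronger ABCB1 efflux block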
Diaphorase act = diaphorase activation or chemical reduction counter-screen; activation factor at 20 µM; 190,000 compounds, 0.005% hits; Diaphorase/resazurin coupled assay, resorufin fluorescence, 16 min; active compounds read high; 1 = vehicle wells, 0 = NADH-free wells;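 active means diaphorase activity raised at least twofold by the compound at 20 µM; inactive means activation factor below 2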
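Material: purified diaphorase enzyme from Clostridium kluyveri; Also added: 0.114 mM NADH and 0.1 mM resazurin, final amounts; Doses: single compound dose of 20 µM, 1% DMSO final; Times: 16 min enzyme reaction, ambient temperature; Detection: resorufin fluorescence, excitation 544 nm, emission 590 nm; Measure: increased resorufin signal from activators or reducing compounds.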
Diaph inh CS = inhibits diaphorase or chemically oxidizes, flagging diaphorase assay artifacts; diaphorase resazurin-to-resorufin fluorescence, NADH, 16 min; bacterial (C. kluyveri) enzyme, not human; inhibition, % at 20 µM; AID 1217; 190,000 compounds, 0.69% hits;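 active means primary screen inhibition at 20 µM above a set limit, cut at about 50% in these data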
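Test system: diaphorase enzyme from Clostridium kluyveri; amount: diaphorase at 0.14 U/mL in enzyme working solution; detection: fluorescence of resorufin formed from resazurin, Ex 544/Em 590 nm; times: reaction incubation of 16 min at room temperature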
p47phox inh = inhibitors of human p47phox binding; P14598; p47phox/p22phox peptide binding, fluorescence polarization, 2 h; inhibition, % at 24.7 µM; 220,000 compounds, 0.53% hits; AID 1274;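 active means inhibition above about 30%, limit read from the data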
ABCG2 block = inhibitors of human ABCG2 transporter, ABCB1 counter-screen; Q9UNQ0; IgMXP3 cells, JC-1 efflux, flow cytometry; inhibition, % at 6.6 µM; 190,000 compounds, 0.1% hits; AID 1325;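 active means inhibition above 80%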
Target sequence (Q9UNQ0 whole entry, looked up): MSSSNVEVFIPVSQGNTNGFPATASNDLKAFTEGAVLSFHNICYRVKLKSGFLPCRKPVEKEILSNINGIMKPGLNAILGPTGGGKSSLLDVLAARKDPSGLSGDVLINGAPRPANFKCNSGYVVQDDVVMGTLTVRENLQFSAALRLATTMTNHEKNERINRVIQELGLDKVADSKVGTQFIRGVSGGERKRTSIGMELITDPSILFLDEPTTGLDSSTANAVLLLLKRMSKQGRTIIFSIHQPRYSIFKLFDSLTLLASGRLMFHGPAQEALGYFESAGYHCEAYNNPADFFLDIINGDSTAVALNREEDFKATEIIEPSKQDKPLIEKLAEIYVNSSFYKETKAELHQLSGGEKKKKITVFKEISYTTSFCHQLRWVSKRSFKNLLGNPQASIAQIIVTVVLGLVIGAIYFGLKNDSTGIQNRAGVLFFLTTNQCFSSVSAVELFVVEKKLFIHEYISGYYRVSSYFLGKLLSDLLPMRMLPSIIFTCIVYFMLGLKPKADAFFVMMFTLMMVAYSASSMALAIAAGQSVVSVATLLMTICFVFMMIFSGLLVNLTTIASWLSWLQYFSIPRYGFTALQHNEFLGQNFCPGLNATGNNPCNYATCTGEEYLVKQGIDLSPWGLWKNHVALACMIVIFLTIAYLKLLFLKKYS
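System: two drug-resistant human cell lines, ABCG2 and ABCB1; controls: nicardipine high and DMSO low controls; times: 10 min exposure at 25 °C with rotation, no wash; detection: flow cytometry of retained JC-1 fluorescence; read-out basis: percent efflux inhibition, scaled nicardipine 100% to DMSO 0%; doses: one concentration, 6.6 µM final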
Each line names hits and unclear results; the compound was inactive in the other large screens.

COc1ccc(-c2ccc3c(N)c(C(=O)c4ccc(OC)c(OC)c4)sc3n2)cc1	none
CC(C)C1=Nc2cccc3cccc(c23)N1	p47phox inh 150
CCOc1cc2[nH]c(=S)n(CCC(=O)NCc3ccc(OC)cc3)c(=O)c2cc1OCC	p47phox inh 35.1
CCCC(Oc1ccc(Br)cc1)c1nc2c3cc(OC)c(OC)cc3nc(=S)n2[nH]1 (stereo unspecified)	none
Cc1occc1C(=O)N/N=C/c1cnn(C)c1C	Diaph inh CS 60
Cc1noc(C)c1C(c1ccccc1)S(=O)(=O)c1ccccc1 (stereo unspecified)	none
Cc1cccc(NC(=S)NCc2ccc3c(c2)OCO3)c1C	none
Cc1ccc(N(CCCCN2C(=O)c3ccccc3C2=O)C(=O)c2cccc([N+](=O)[O-])c2)cc1	none
Cn1c(=O)c2c(ncn2CC(=O)OCC(=O)Nc2ccccc2)n(C)c1=O	HMGR II inh 10
CCn1c(SCC(=O)Nc2nc(-c3ccc(C)cc3)cs2)nnc1-c1ccccc1	none
CSc1cc(-c2ccc(Cl)cc2)[nH]c(=O)c1C#N	none
O=c1nc2c(O)cccn2c2c1c(=O)[nH]c1ccccc12	Diaph inh CS 75
CCCc1cc(=O)oc2cc(C)cc(O)c12	p47phox inh 147
O=C(Nc1nccs1)c1ccc(CSc2nnnn2-c2ccccc2)cc1	HMGR II inh 11
COc1ccc(NC(=S)Nc2cccc3cnccc23)cc1	Diaph inh CS 56
CC(=O)NC(c1ccc(C)cc1)c1cc([N+](=O)[O-])c2cccnc2c1O (stereo unspecified)	Diaph inh CS 60
Cc1nc2cc(-c3ccsc3-n3c(C)ccc3C)[nH]n2c(=O)c1Cl	Diaph inh CS 64
CCCn1cnc2sc(CC)cc2c1=O	none
CC(C)c1ccc(/C=C2\CC/C(=C\C=N\N(C)C)C2=O)cc1	p47phox inh 76
Cc1cccc(C(=O)O/N=C2\CCSc3ccc(C)cc32)c1	p47phox inh 94
CC1CCCCN1C(=O)C12CCC(C)(C(=O)C1)C2(C)C (stereo unspecified)	none
Cc1cc(N2CCCC2)c(F)cc1/C=C\[N+](=O)[O-]	p47phox inh 78.5
CCN(CC)C(=O)C1CCC(CNS(=O)(=O)c2cccc3cccnc23)CC1 (stereo unspecified)	none
COc1ccc(C(=O)c2sc3nc(-c4ccccc4)ccc3c2N)cc1OC	p47phox inh 30
CC(=O)Nc1c(Br)cc(N2C(=O)CCC2=O)cc1Br	none
CC(C)CNc1cc(N2CCCC2)ccc1[N+](=O)[O-]	p47phox inh 59
c1ccc2sc(-c3ccncc3)nc2c1	none (no result: HMGR II inh, ABCB1 block, Diaphorase act, Diaph inh CS, ABCG2 block)
COc1ccc(NC(=O)c2nc[nH]c2C(=O)N[C@@H](CC(C)C)C(=O)OC(C)(C)C)cc1	none (no result: HMGR II inh, ABCB1 block, Diaphorase act, Diaph inh CS, ABCG2 block)
CC(=O)OCC1=C(C(=O)O)N2C(=O)C(NC(=O)C(C)Cn3nc(C)c(Cl)c3C)C2SC1 (stereo unspecified)	none
S=c1nc2ccccc2c2nc(-c3ccccc3)[nH]n12	Diaph inh CS 77 (no result: ABCB1 block, ABCG2 block)
Cc1cc(NS(=O)(=O)c2ccc(Cl)cc2)nn1CC(=O)NCc1ccco1	p47phox inh 55.3
O=C(O)c1ccc(S(=O)(=O)c2ccc3c(c2)C(=O)N(CC2CCCO2)C3=O)cc1 (stereo unspecified)	none
COc1ccc(C2/C=C\CN(C(=O)Oc3ccccc3)CC(=O)N2Cc2ccc(F)cc2)cc1 (stereo unspecified)	none (no result: HMGR II inh, ABCB1 block, Diaphorase act, Diaph inh CS, ABCG2 block)
C=C1N(C)c2cc([N+](=O)[O-])c(N)cc2C1(C)C	Diaph inh CS 75
Cc1c(C=O)c(C=O)c(C)n1Cc1ccccc1	none
CN(c1ccc(C(=O)N2CCCCC2)cc1)S(=O)(=O)c1ccccc1	HMGR II inh 31.0
COc1ccccc1N1C(=N)S/C(=C\c2ccc(-c3ccccc3C(=O)O)o2)C1=O	none
O=C(c1cccnc1)N1CCN(C/C=C/c2ccccc2)CC1	none
COc1ccc(C2C(C(=O)c3ccccc3)=C(C)Nc3nc4ccccc4n32)cc1OC (stereo unspecified)	p47phox inh 34
CC(C)CC(=O)Nc1ccc(-c2cn3ccsc3n2)cc1	none
COc1cc(C)nc(Oc2ccc(OCCOc3ccccc3)nn2)n1	HMGR II inh 19 (no result: Diaphorase act, Diaph inh CS)
CN1CCN(Cc2c(O)ccc3cc(Br)ccc23)CC1	none
O=C1ON=C(c2ccccc2)/C1=C/c1ccc(-c2ccccc2[N+](=O)[O-])o1	p47phox inh 141.7
Cc1ccc(N2CC(C(=O)Nc3cccc(F)c3)CC2=O)cc1 (stereo unspecified)	none
O=[N+]([O-])c1ccc(O)c(C(C#Cc2ccccc2)N2CCOCC2)c1 (stereo unspecified)	none (no result: HMGR II inh, ABCB1 block, Diaphorase act, Diaph inh CS, ABCG2 block)
O=C(N/N=C/c1ccc(N2CCOCC2)o1)c1cccc([N+](=O)[O-])c1	Diaph inh CS 75.9
CCOC(=O)c1oc2cccc(O)c2c1C	none
Oc1ccc(Cn2ccnc2)c2cccnc12	Diaph inh CS 54
Cc1cc(N2CCN(c3nc(-c4ccc([N+](=O)[O-])cc4)cs3)CC2)c2ccccc2n1	HMGR II inh 14.1
C=CCOc1cccc(CNc2ccc3[nH]c(=O)[nH]c3c2)c1	none
CCC1CCCCN1CCCNC(=O)CCCNC(=O)Cn1cnc2sc3c(c2c1=O)CCCC3 (stereo unspecified)	none
CCC(C)(C)c1ccc(OCCCC[n+]2ccc(C)cc2)c(C(C)(C)CC)c1	p47phox inh 33.2
O=C1NN(c2ccccc2)C(=O)/C1=C\c1ccc(-c2cc([N+](=O)[O-])ccc2O)o1	Diaph inh CS 79.8
NS(=O)(=O)c1cccc(NC(=O)COC(=O)C2CCCCC2)c1	HMGR II inh 11
COc1ccc(N2CCN(S(=O)(=O)c3cccc4cccnc34)CC2)cc1	none
O=C(CSc1n[nH]c(-c2cccnc2)n1)Nc1ccccc1	none
CC(C)(C)N=C1NN=C(c2ccc(Cl)cc2)CS1	none (no result: HMGR II inh, ABCB1 block, Diaphorase act, Diaph inh CS, ABCG2 block)
CCC1(NC(C)=O)CC2CC1CC2NC(C)=O (stereo unspecified)	none
O=C(Nn1c(SCc2ccccc2F)nc2ccsc2c1=O)c1ccccc1	none
Clc1ccccc1Cc1noc(CN2CCSCC2)n1	none (no result: Diaphorase act, Diaph inh CS)
CCOC(=O)N1CCN(C(=O)CN(c2ccc(C)cc2)S(=O)(=O)c2c(C)noc2C)CC1	none
O=C(Cn1c(O)c(/C=C2\C=Nc3ccc(Br)cc32)sc1=O)N1CCCC1	p47phox inh 39
c1csc(C2Nc3cccc4cccc(c34)N2)c1	Diaph inh CS 62
